Screening data as filed in PubChem.
Cav32 inh – human Cav3.2 channel inhibition, primary screen. Cav3.2-expressing cells, Fluo-4 calcium fluorescence FDSS; hits give low values. B-score at 10 µM. actives 4% (n = 100,000). AID 449739;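 active = single-dose well whose peak fluorescence ratio is a statistical outlier from its plate by either plate-standardised score or position-corrected B-score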
CYP2C9 activ – CYP2C9 (human) activation. recombinant CYP2C9, luciferin-H conversion, luminescence; hits give high values; factor 1 = untreated enzyme, 0 = blocked. activation factor at 5 µM. actives 1.4% (n = 96,000);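 active = activation factor of 2 or more for CYP2C9 at a 5 µM dose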;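 note: 0 = sulfaphenazole-blocked wells and 1 = vehicle-only wells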
CYP2C19 inhib – inhibitors of human CYP2C19; P33261; AID 778; actives 21% (n = 96,000); inhibition, % at 5 µM; CYP2C19 Supersomes, luciferin-H EGE luminescence, 30 min;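 active = CYP2C19 inhibition above a set limit at 5 µM in the primary screen, cut at about 50% in these data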;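 note: plate controls were negative control wells for no effect and 2.5 mM tranylcypromine positive control for full effect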
Target sequence (P33261 whole entry, looked up): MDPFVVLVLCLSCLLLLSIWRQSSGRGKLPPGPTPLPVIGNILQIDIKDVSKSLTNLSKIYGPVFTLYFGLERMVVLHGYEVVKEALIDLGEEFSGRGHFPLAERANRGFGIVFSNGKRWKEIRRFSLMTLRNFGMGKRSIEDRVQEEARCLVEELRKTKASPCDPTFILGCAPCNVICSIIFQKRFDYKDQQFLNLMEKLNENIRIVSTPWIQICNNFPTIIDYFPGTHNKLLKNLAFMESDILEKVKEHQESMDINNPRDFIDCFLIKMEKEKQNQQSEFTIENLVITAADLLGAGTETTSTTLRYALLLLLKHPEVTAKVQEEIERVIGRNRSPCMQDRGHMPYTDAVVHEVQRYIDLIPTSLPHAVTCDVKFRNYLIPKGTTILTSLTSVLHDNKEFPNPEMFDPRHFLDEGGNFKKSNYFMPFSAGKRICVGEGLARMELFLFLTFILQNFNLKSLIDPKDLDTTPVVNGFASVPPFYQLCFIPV
CYP2C19 act – cytochrome P450 2C19 (human) activation; AID 1025; activation factor at 5 µM; 96,000 tested, under 10 active; recombinant CYP2C19, luciferin-H EGE luminescence; hits give high values; 0 = fully inhibited enzyme, 1 = untreated enzyme;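 active = activation factor of at least 2 at 5 µM in the primary screen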;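 note: 0 = wells with 2.5 mM tranylcypromine and 1 = vehicle-only wells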
Rev-RRE block – HIV Rev-RRE protein-RNA interaction inhibition. P05866. Rev peptide-RRE RNA binding, FRET. inhibition, % at 8 µM. actives 0.79% (n = 97,000). AID 704;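 active = inhibition above the screen-wide mean plus 3 SD, cut at about 35% in these data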;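 note: 0% = median DMSO wells and 100% = median Neomycin B control wells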
Target sequence (P05866 whole entry, looked up): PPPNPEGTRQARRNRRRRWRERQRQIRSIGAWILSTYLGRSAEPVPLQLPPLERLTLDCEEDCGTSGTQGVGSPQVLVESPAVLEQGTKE
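Assay system: labelled RRE RNA duplex and labelled Rev peptide / Medium: HEPES pH 7.5 salt buffer with EDTA / Reagent: labelled Rev peptide / Schedule: 5 + 15 min at 25 °C / Signal: FRET, excitation 480 nm, emission 540 nm donor and 671 nm acceptor / Benchmarks: DMSO and neomycin B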
CYP2C9 inh – blocks human cytochrome P450 2C9; actives 20% (n = 96,000); inhibition, % at 5 µM; CYP2C9 Supersomes, luciferin-H conversion, luminescence; AID 777; P11712;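 active = blocking of liver enzyme CYP2C9 beyond about 50% at 5 µM, limit read from the data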
* marks the source's active call; other numbers are inactive results. The list is not random: actives were taken first. Their share in the collection is about 27%.

What do the screens show for `COc1ccc(OC)c(Nc2nc(-c3sc(N)nc3C)cs2)c1`?
Cav32 inh: -0.919; CYP2C9 activ: 0.3; CYP2C19 inhib: 53.4*; CYP2C19 act: 0.5; Rev-RRE block: 3.5; CYP2C9 inh: 73.3*

Results for Cc1ccc(NC(=O)C2CCN(S(=O)(=O)c3cnc[nH]3)CC2)nc1 ?
Cav32 inh: -0.989; CYP2C9 activ: 0.7; CYP2C19 inhib: 6.7; CYP2C19 act: 0.9; CYP2C9 inh: 32.2

What do the screens show for `CC(=O)OC1COC(n2ccc3ccccc32)C(OC(C)=O)C1OC(C)=O` (stereo unspecified)?
Cav32 inh: 0.0606; CYP2C9 activ: 0.7; CYP2C19 inhib: 67.1*; CYP2C19 act: 0.3; Rev-RRE block: -2.8; CYP2C9 inh: 27.2

How did COc1ccc(/C=C2\CCc3ccccc3C2=O)cc1OC do in these assays?
Cav32 inh: -1.18; CYP2C9 activ: 0.5; CYP2C19 inhib: 29.7; CYP2C19 act: 0.7; Rev-RRE block: 5.2; CYP2C9 inh: 52.7*

How did O=C(OCC(=O)c1c[nH]c2ccccc12)c1ccc(Br)o1 do in these assays?
Cav32 inh: 0.18; CYP2C9 activ: 0.8; CYP2C19 inhib: 65.8*; CYP2C19 act: 0.3; Rev-RRE block: 6.5; CYP2C9 inh: 22.1

How did COc1ccc2c(c1)CCc1c(C(=O)NCc3ccco3)noc1-2 do in these assays?
Cav32 inh: 0.0146; CYP2C9 activ: 1.4; CYP2C19 inhib: 62.4*; CYP2C19 act: 0.4; CYP2C9 inh: -40.8

How did COc1cccc(CN2CCN(C(=O)c3cccc(F)c3)CC2)c1 do in these assays?
Rev-RRE block: 4.4

What do the screens show for `O/N=C\c1cccn1-c1ccc(Br)cc1`?
Cav32 inh: -0.0573; CYP2C9 activ: 0.7; CYP2C19 inhib: 68.5*; CYP2C19 act: 0.3; Rev-RRE block: 7.4; CYP2C9 inh: 26.0

Results for O=C(Nc1cccnc1)c1cc(-c2ccc3c(c2)OCO3)on1 ?
Cav32 inh: 0.0444; CYP2C9 activ: 1; CYP2C19 inhib: 3.2; CYP2C19 act: 1; Rev-RRE block: -0.7; CYP2C9 inh: 2.7

What do the screens show for `COc1cccc(OC)c1C(=O)NN1CCCCC1`?
Cav32 inh: 0.845; CYP2C9 activ: 1.1; CYP2C19 inhib: -3.6; CYP2C19 act: 1; Rev-RRE block: 5.1; CYP2C9 inh: -12.6

Results for CCOc1c(OC(C)=O)ccc(/C=C2\N=C(SCC)SC2=O)c1[N+](=O)[O-] ?
Cav32 inh: 0.148; CYP2C9 activ: 0.8; CYP2C19 inhib: 4.4; CYP2C19 act: 1; Rev-RRE block: 4.8; CYP2C9 inh: 20.1

How did CC1CCCC(C)N1C(=O)CN1C(=O)C(C)(C)Oc2ccc(C(=O)NC3CCCC3)cc21 (stereo unspecified) do in these assays?
Cav32 inh: 2.78; CYP2C9 activ: 1; CYP2C19 inhib: -19.0; CYP2C19 act: 1.2; Rev-RRE block: -2.8; CYP2C9 inh: -2.6

What do the screens show for `CCOC(=O)c1c(C)nc2sc(C(=O)Nc3ccc(OC)cc3)c(N)c2c1-c1ccc(OC)cc1`?
Cav32 inh: -4.85*; CYP2C9 activ: 0.1; CYP2C19 inhib: 81.3*; CYP2C19 act: 0.2; Rev-RRE block: -7.1; CYP2C9 inh: 85.1*

How did CCOC(=O)c1sc2nc(CC(=O)OC)nc(NCCN3CCOCC3)c2c1C do in these assays?
Cav32 inh: 3.27; CYP2C9 activ: 0.5; CYP2C19 inhib: 54.5*; CYP2C19 act: 0.5; Rev-RRE block: 6.6; CYP2C9 inh: 50.8*

Results for CSCCC(NC(=O)c1ccccc1)C(=O)NCc1ccco1 (stereo unspecified) ?
Cav32 inh: 0.867; CYP2C9 activ: 0.9; CYP2C19 inhib: 45.1; CYP2C19 act: 0.5; Rev-RRE block: 0.6; CYP2C9 inh: 9.4

What do the screens show for `O=C(N/N=C1\CCCc2ccccc21)c1ccccc1[N+](=O)[O-]`?
Cav32 inh: -0.0462; Rev-RRE block: 6.0

How did Cc1ccc2[nH]c(=O)c(CN(Cc3ccc4c(c3)OCO4)Cc3nnnn3Cc3ccco3)cc2c1 do in these assays?
Cav32 inh: -5.76*; CYP2C9 activ: 0; CYP2C19 inhib: 99.1*; CYP2C19 act: 0; Rev-RRE block: 1.7; CYP2C9 inh: 98.7*

Results for FC(F)Oc1ccccc1NC(=S)NCc1ccco1 ?
Cav32 inh: 0.523; Rev-RRE block: 6.0

What do the screens show for `CCn1c(NC(=O)c2ccc(C)cc2)c2ccccc2nc1=O`?
Cav32 inh: 0.649; CYP2C9 activ: 1; CYP2C19 inhib: 37.1; CYP2C19 act: 0.6; Rev-RRE block: 2.7; CYP2C9 inh: 1.7

How did O=S(=O)(Nc1ccncc1)c1ccc(Cl)cc1 do in these assays?
Cav32 inh: 0.0626; CYP2C9 activ: 0.6; CYP2C19 inhib: 3.8; CYP2C19 act: 1; Rev-RRE block: 1.4; CYP2C9 inh: 39.8

How did COC(=O)Nc1ccc(S(=O)(=O)N2c3ccccc3CCC2C)cc1 (stereo unspecified) do in these assays?
Cav32 inh: -7.24*; CYP2C9 activ: 0.6; CYP2C19 inhib: 26.9; CYP2C19 act: 0.7; CYP2C9 inh: 38.8

What do the screens show for `O=C(CSc1nnc(-c2ccc(O)cc2)n1Cc1ccco1)N1CCc2ccccc2C1`?
Cav32 inh: 0.576; CYP2C9 activ: 0.5; CYP2C19 inhib: 62.1*; CYP2C19 act: 0.4; Rev-RRE block: 5.7; CYP2C9 inh: 50.4*

What do the screens show for `C=CCN1C=CC(=O)CC1`?
Cav32 inh: 1.24

What do the screens show for `COC(=O)c1ccc(NC(=O)c2ccccc2NS(C)(=O)=O)cc1`?
Cav32 inh: 0.233; CYP2C9 activ: 0.3; CYP2C19 inhib: 23.0; CYP2C19 act: 0.8; Rev-RRE block: -0.3; CYP2C9 inh: 66.5*

Results for Cc1ccc(Sc2c(C)[nH]n(C(C)(C)C)c2=O)cc1 ?
Cav32 inh: 1.22; CYP2C9 activ: 0.1; CYP2C19 inhib: 87.6*; CYP2C19 act: 0.1; Rev-RRE block: 3.7; CYP2C9 inh: 86.7*

Results for Cc1cc(C)nc(N2CCCC(C(=O)NC3CCCC3)C2)n1 (stereo unspecified) ?
Cav32 inh: 0.754; CYP2C9 activ: 0.8; CYP2C19 inhib: 58.0*; CYP2C19 act: 0.4; Rev-RRE block: 2.3; CYP2C9 inh: 21.2

How did O=C(Nc1ccn(Cc2c(F)c(F)cc(F)c2F)n1)c1cccc(Cn2cc([N+](=O)[O-])cn2)c1 do in these assays?
Cav32 inh: -2.41; CYP2C9 activ: 0.2; CYP2C19 inhib: 73.4*; CYP2C19 act: 0.3; Rev-RRE block: 6.4; CYP2C9 inh: 81.5*

What do the screens show for `CCOC(=O)n1c(=O)oc2cc(S(=O)(=O)N3CCCCC3)ccc21`?
Cav32 inh: -0.509; Rev-RRE block: 1.4

What do the screens show for `CC(=O)NC12CC3CC(C1)CC(C(=O)OCC(=O)Nc1ncc(Cl)cc1Cl)(C3)C2`?
Cav32 inh: -0.119; Rev-RRE block: 14.5
